Measurements published in ChEMBL document CHEMBL4138137, “Discovery of Novel 5-(Piperazine-1-carbonyl)pyridin-2(1H)-one Derivatives as Orally eIF4A3-Selective Inhibitors” (ACS Med Chem Lett, 2017).
Converted amounts (≈) assume the structure as drawn.

Columns and labels:
[1] = biological target: Eukaryotic initiation factor 4A-III (Homo sapiens, UniProt P38919); experiment: Inhibition of MLN51-induced full length recombinant human N-terminal His6/SUMO-tagged eIF4A3 RNA dependent ATPase activity expressed in Escherichia coli BL21(DE3) using single stranded poly(U) RNA as substrate after 30 mins by ADP-Glo luminescence assay
Sequence of Eukaryotic initiation factor 4A-III (P38919 whole entry): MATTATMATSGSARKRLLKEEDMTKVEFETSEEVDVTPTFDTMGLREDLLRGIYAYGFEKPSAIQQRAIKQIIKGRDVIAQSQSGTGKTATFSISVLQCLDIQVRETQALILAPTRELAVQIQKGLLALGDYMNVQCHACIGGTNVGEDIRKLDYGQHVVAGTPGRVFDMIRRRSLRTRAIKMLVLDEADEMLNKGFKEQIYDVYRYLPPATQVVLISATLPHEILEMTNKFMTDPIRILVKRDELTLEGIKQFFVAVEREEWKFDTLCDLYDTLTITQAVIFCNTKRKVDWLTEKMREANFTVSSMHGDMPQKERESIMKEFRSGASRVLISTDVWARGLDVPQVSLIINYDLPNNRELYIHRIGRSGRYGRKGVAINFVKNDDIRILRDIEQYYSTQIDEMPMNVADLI
Summary of the method: (§1)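 IC50 reported as the mean of duplicate experiments with 95% confidence intervals.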

[2] = Solubility of the compound at pH 6.8; format: physicochemical; settings: buffer
Summary of the method: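 Solubility measured at pH 6.8.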

[3] = Metabolic stability in mouse microsomes; format: ADME, Microsome; settings: read-out: Stability
Summary of the method: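 Metabolic stability measured in mouse liver microsomes, expressed in μL/min/mg.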

[4] = AUC (0 to 8 hrs) in ICR mouse at 1 mg/kg, po administered as cassette dose; format: ADME, organism-based; parameters: dose 1 mg/kg, time < 8 hr, route oral; settings: in vivo
Summary of the method: (§2)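 Cassette PK in male ICR mice, n = 3; dosed i.v. at 0.1 mg/kg and p.o. at 1 mg/kg. AUC taken over 0 to 8 h after oral dosing; bioavailability derived from the oral and i.v. exposures.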

[5] = Oral bioavailability in ICR mouse at 1 mg/kg administered as cassette dose; format: ADME, organism-based; settings: in vivo; summary of the method: as §2
HCT-116 [6] = experiment: Growth inhibition of human HCT116 cells after 3 days by CellTiter-Glo luminescence assay; format: functional; settings: HCT-116, 72 h
Summary of the method: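 HCT-116 cells exposed to compound for 72 h; growth read as intracellular ATP amount. GI50 derived by curve fitting. Data representative of three independent experiments.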

[7] = biological target: MDR1 (ABCB1, P-glycoprotein) (Homo sapiens, UniProt P08183); experiment: Substrate activity at MDR1 (unknown origin) assessed as efflux ratio of permeability; format: ADME; settings: not told
Sequence of MDR1 (ABCB1, P-glycoprotein) (P08183 whole entry): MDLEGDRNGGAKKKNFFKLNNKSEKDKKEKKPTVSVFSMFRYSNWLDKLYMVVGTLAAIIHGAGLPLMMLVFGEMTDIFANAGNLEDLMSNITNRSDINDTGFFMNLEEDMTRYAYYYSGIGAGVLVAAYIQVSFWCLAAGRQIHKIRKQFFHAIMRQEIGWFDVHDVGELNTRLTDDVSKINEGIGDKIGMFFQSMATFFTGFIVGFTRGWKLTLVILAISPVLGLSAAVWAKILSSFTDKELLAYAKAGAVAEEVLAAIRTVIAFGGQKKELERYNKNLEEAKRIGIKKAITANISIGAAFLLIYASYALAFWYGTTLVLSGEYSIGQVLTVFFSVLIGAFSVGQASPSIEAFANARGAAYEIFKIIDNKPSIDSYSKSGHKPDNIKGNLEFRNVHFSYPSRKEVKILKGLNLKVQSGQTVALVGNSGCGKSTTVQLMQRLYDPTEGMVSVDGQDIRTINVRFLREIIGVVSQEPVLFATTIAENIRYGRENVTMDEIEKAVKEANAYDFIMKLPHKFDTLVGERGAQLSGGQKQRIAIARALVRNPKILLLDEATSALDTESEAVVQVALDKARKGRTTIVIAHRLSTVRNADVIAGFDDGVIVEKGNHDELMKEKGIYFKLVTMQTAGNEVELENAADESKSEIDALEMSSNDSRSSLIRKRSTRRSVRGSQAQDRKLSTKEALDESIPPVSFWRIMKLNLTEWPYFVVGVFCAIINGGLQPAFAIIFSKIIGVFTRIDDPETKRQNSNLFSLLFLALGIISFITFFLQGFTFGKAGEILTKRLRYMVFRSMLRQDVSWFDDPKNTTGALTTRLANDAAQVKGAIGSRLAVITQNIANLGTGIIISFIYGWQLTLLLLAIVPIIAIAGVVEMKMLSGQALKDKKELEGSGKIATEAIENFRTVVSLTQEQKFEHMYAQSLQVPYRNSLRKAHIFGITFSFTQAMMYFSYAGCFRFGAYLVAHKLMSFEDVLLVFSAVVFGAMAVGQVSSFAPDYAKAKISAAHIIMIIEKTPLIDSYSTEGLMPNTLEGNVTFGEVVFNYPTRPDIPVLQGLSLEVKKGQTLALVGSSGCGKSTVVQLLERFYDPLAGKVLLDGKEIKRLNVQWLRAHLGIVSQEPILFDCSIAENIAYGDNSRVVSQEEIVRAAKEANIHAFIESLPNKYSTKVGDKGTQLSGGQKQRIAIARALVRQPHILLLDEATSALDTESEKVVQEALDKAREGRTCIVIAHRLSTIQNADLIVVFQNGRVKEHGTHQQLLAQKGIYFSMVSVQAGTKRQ
Summary of the method: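 Efflux ratio measured in vitro in an MDR1-overexpressing cell line.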

[8] = biological target: Eukaryotic initiation factor 4A-I (Homo sapiens, UniProt P60842); experiment: Inhibition of eIF4G-induced full length recombinant human N-terminal His6/SUMO-tagged eIF4A1 RNA dependent ATPase activity expressed in Escherichia coli BL21(DE3) using single stranded poly(U) RNA as substrate after 40 mins by ADP-Glo luminescence assay; summary of the method: as §1
Sequence of Eukaryotic initiation factor 4A-I (P60842 whole entry): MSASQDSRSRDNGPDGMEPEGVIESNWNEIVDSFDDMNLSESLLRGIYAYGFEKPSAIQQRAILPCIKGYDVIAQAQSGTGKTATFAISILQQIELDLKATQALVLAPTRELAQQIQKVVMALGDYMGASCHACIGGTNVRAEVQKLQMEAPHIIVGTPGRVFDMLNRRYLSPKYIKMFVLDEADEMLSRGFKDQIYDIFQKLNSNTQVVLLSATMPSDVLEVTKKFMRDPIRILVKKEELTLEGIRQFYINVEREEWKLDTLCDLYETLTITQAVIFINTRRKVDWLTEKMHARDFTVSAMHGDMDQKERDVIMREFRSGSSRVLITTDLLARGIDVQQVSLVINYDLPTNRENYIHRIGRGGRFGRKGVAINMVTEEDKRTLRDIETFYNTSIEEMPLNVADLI

[9] = biological target: Eukaryotic initiation factor 4A-II (Homo sapiens, UniProt Q14240); experiment: Inhibition of eIF4G-induced full length recombinant human N-terminal His6/SUMO-tagged eIF4A2 RNA dependent ATPase activity using single stranded poly(U) RNA as substrate after 40 mins by ADP-Glo luminescence assay; summary of the method: as §1
Sequence of Eukaryotic initiation factor 4A-II (Q14240 whole entry): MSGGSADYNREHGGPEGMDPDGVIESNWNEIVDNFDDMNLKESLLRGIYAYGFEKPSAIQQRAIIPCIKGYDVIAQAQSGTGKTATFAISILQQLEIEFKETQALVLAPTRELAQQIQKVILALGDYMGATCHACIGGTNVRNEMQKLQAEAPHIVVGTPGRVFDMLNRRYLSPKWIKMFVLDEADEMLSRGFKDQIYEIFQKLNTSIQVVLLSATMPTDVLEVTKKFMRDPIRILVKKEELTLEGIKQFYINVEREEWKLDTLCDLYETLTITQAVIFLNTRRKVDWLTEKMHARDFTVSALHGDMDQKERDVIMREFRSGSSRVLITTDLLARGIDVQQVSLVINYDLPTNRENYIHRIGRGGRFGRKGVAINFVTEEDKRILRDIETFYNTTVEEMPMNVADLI

[10] = biological target: U5 small nuclear ribonucleoprotein 200 kDa helicase (Homo sapiens, UniProt O75643); experiment: Inhibition of human recombinant N-terminal full length His-tagged BRR2 RNA dependent ATPase activity expressed in baculovirus infected Sf9 insect cells using single stranded poly(U) RNA as substrate after 30 mins by ADP-Glo luminescence assay; summary of the method: as §1
Sequence of U5 small nuclear ribonucleoprotein 200 kDa helicase (O75643 whole entry): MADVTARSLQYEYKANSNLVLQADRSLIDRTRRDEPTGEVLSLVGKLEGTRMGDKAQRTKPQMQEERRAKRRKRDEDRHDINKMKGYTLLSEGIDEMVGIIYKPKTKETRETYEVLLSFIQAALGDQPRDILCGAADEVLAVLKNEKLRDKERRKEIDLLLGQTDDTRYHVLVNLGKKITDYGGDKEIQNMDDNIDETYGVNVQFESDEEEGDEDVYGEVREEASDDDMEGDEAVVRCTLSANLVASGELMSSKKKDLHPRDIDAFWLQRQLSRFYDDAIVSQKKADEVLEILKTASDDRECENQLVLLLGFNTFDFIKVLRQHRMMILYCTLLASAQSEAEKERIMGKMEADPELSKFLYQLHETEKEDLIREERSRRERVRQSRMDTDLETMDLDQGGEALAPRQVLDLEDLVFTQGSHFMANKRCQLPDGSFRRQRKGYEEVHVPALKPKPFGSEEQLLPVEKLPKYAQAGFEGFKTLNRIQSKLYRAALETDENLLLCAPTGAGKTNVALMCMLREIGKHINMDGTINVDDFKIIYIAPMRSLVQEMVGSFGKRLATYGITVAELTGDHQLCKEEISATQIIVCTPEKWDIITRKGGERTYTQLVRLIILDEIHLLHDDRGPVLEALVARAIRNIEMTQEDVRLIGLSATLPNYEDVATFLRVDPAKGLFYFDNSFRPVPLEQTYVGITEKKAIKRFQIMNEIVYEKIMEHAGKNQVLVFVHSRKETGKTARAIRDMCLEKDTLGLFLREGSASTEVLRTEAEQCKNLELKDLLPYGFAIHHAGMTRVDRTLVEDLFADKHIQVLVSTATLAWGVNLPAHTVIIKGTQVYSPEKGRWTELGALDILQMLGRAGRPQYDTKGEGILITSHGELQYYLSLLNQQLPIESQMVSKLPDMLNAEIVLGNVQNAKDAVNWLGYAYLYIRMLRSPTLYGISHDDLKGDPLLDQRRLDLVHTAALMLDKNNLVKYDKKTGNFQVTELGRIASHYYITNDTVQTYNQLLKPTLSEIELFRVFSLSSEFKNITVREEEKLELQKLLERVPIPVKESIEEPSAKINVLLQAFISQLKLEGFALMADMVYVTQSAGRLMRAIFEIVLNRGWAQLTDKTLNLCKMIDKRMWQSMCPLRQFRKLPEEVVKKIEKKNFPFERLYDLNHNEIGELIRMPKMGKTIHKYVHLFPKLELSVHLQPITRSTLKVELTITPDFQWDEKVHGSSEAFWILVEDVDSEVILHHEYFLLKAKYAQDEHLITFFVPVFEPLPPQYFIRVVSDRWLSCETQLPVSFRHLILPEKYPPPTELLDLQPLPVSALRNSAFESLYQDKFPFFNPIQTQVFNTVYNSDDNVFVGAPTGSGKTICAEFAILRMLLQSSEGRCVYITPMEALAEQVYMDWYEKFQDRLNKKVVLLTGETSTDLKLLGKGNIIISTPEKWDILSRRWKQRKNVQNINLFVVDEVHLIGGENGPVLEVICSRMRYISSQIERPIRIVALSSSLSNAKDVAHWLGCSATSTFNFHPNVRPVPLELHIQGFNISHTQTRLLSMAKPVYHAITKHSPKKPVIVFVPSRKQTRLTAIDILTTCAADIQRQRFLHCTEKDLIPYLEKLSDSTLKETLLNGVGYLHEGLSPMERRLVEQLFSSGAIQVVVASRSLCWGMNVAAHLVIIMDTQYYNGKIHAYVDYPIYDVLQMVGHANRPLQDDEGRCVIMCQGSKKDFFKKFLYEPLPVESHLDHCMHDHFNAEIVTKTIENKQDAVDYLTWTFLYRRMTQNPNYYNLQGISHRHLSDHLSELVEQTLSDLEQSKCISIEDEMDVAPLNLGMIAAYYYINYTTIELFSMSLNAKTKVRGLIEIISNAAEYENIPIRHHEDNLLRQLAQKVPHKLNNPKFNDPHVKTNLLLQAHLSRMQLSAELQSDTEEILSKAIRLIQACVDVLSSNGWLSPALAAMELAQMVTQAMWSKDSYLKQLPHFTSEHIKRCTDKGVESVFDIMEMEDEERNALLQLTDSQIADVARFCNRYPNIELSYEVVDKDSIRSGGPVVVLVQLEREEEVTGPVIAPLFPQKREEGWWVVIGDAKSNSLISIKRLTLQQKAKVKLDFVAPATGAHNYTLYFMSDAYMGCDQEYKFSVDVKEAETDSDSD

[11] = biological target: T1, ATP-dependent RNA helicase DHX29 (Homo sapiens, UniProt Q7Z478); experiment: Inhibition of human recombinant N-terminal full length FLAG-His-tagged DHX29 RNA dependent ATPase activity expressed in baculovirus infected Sf9 insect cells using single stranded poly(U) RNA as substrate after 30 mins by ADP-Glo luminescence assay; summary of the method: as §1
T1 sequence (Q7Z478 whole entry): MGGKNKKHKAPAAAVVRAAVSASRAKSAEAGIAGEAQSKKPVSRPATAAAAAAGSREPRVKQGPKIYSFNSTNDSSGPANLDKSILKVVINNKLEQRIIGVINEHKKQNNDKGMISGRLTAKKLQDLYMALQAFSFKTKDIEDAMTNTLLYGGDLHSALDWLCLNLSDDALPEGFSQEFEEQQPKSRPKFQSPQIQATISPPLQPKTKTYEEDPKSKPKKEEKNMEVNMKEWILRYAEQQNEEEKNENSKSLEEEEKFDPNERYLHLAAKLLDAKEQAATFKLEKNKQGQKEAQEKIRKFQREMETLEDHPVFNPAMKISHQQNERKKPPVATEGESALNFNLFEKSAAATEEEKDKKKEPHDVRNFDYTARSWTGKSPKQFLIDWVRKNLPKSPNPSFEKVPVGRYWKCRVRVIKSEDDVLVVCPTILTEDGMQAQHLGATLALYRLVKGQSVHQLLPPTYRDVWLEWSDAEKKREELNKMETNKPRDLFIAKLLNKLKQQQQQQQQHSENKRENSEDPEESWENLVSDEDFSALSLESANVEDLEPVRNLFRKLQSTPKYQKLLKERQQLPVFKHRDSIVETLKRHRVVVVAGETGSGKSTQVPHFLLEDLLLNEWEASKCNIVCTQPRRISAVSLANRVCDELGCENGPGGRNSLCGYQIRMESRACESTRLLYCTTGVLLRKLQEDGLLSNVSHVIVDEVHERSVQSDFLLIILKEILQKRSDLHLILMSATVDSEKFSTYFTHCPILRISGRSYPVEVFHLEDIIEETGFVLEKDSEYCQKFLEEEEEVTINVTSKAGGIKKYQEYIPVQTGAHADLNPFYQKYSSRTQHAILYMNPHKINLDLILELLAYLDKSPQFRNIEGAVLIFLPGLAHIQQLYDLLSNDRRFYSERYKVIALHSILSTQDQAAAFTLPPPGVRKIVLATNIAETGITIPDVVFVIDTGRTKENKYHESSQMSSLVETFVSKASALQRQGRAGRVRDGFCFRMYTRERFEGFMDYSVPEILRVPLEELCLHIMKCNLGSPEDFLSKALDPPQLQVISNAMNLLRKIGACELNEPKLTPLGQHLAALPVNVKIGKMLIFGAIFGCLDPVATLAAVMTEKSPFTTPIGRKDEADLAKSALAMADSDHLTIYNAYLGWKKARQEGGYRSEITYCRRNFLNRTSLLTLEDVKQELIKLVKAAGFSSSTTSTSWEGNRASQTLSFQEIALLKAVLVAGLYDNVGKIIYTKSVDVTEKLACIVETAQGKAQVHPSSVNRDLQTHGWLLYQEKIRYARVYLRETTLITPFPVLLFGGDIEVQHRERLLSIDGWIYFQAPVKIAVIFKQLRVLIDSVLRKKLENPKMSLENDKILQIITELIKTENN

Homo sapiens [12] = species on record: Homo sapiens; experiment: Inhibition of NMD in human HCT116 cells assessed as upregulation of SC35 1.6 kb mRNA expression level at 1 uM after 6 hrs by qPCR analysis relative to control; format: cell-based
Summary of the method: (§3)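 HCT-116 colorectal carcinoma cells treated for 6 h at 1, 3 or 10 μM. SC35 1.6 kb mRNA level expressed as fold change relative to control. Data representative of three independent experiments.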

Homo sapiens [13] = species on record: Homo sapiens; experiment: Inhibition of NMD in human HCT116 cells assessed as upregulation of SC35 1.6 kb mRNA expression level at 3 uM after 6 hrs by qPCR analysis relative to control; format: cell-based; summary of the method: as §3
Homo sapiens [14] = species on record: Homo sapiens; experiment: Inhibition of NMD in human HCT116 cells assessed as upregulation of SC35 1.6 kb mRNA expression level at 10 uM after 6 hrs by qPCR analysis relative to control; format: cell-based; summary of the method: as §3
Mus musculus [15] = experiment: In vivo inhibition of NMD in BALB/cA Jc1 nude mouse xenografted with human HCT116 cells assessed as upregulation of SC35 1.6 kb mRNA expression level in tumor at 100 mg/kg, po administered as single dose measured after 4 hrs by qPCR analysis relative to control; format: functional
Summary of the method: (§4)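 HCT-116 xenograft mice given a single oral dose of 100 mg/kg in a solubilizing formulation. Tumour SC35 1.6 kb mRNA expression measured at 4, 8 and 24 h after dosing.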

Mus musculus [16] = experiment: In vivo inhibition of NMD in BALB/cA Jc1 nude mouse xenografted with human HCT116 cells assessed as upregulation of SC35 1.6 kb mRNA expression level in tumor at 100 mg/kg, po administered as single dose measured after 8 hrs by qPCR analysis relative to control; format: functional; summary of the method: as §4
Mus musculus [17] = experiment: In vivo inhibition of NMD in BALB/cA Jc1 nude mouse xenografted with human HCT116 cells assessed as upregulation of SC35 1.6 kb mRNA expression level in tumor at 100 mg/kg, po administered as single dose measured after 24 hrs by qPCR analysis relative to control; format: functional; summary of the method: as §4
HCT-116 [18] = experiment: Antitumor activity against human HCT116 cells xenografted in BALB/cA Jc1 nude mouse assessed as reduction in tumor volume at 100 mg/kg, po bid administered for 14 days measured twice per week relative to control; format: functional
Summary of the method: (§5)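 HCT-116 xenograft mice dosed orally at 100 mg/kg twice daily for 14 days in a solubilizing formulation. Efficacy expressed as T/C versus a vehicle group, with Dunnett's test; body weight change monitored over the study.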

Mus musculus [19] = experiment: Toxicity in BALB/cA Jc1 nude mouse xenografted with human HCT116 cells assessed as reduction in body weight at 100 mg/kg, po bid administered for 14 days measured twice per week; format: organism-based; parameters: scale not given: the % may be the effect or the level left; settings: in vivo, 336 h; summary of the method: as §5

IC50 [1] | solubility [2] | microsomal CLint [3] | AUC(0-t) at 8 h [4] | bioavailability [5] | Structure (SMILES) | also measured
490 nM |  |  |  |  | CS(=O)(=O)c1cccc(-c2cc(C(=O)N3CCN(C(=O)c4ccc(Cl)cc4)C(c4ccc(Cl)cc4)C3)c[nH]c2=O)c1 (configuration not stated) | 
420 nM |  |  |  |  | O=C(c1c[nH]c(=O)c(-c2ccccc2Cl)c1)N1CCN(C(=O)c2ccc(Cl)cc2)C(c2ccc(Cl)cc2)C1 (configuration not stated) | 
2700 nM | 3.2 µg/mL (≈ 5.98 µM) | 143 µL/min/mg | 129 ng·h/mL | 19.7% | O=C(c1ccnc2ccccc12)N1CCN(C(=O)c2ccc(Br)cc2)[C@@H](c2ccc(Cl)cc2)C1 | 
410 nM |  |  |  |  | O=C(c1c[nH]c(=O)c(-c2ccccc2)c1)N1CCN(C(=O)c2ccc(Cl)cc2)C(c2ccc(Cl)cc2)C1 (configuration not stated) | 
190 nM |  |  |  |  | N#Cc1cccc(-c2cc(C(=O)N3CCN(C(=O)c4ccc(Cl)cc4)C(c4ccc(Cl)cc4)C3)c[nH]c2=O)c1 (configuration not stated) | 
 | 0.46 µg/mL (≈ 0.763 µM) | 227 µL/min/mg | 9 ng·h/mL | 5.7% | O=C(c1cnn2cc(Br)ccc12)N1CCN(C(=O)c2ccc(Br)cc2)[C@@H](c2ccc(Cl)cc2)C1 | GI50 (HCT-116 [6]): 3060 nM; efflux ratio [7]: 0.9
1100 nM |  |  |  |  | O=C(c1c[nH]c(=O)c(-c2ccc(Cl)cc2)c1)N1CCN(C(=O)c2ccc(Cl)cc2)C(c2ccc(Cl)cc2)C1 (configuration not stated) | 
100 nM | 12 µg/mL (≈ 19.5 µM) | 6 µL/min/mg | 147 ng·h/mL | 16.1% | Cn1cc(C(=O)N2CCN(C(=O)c3ccc(Br)cn3)[C@@H](c3ccc(Cl)cc3)C2)cc(-c2cccc(C#N)c2)c1=O | IC50 [8]: > 100000 nM; IC50 [9]: > 100000 nM; IC50 [10]: > 100000 nM; IC50 [11]: > 100000 nM; fold change (FC) (Homo sapiens [12]): 2.17; fold change (FC) (Homo sapiens [13]): 8.41; fold change (FC) (Homo sapiens [14]): 19.1; GI50 (HCT-116 [6]): 1340 nM; fold change (FC) (Mus musculus [15]): 4; fold change (FC) (Mus musculus [16]): 2.5; fold change (FC) (Mus musculus [17]): 1.2; T/C (HCT-116 [18]): 54%; Activity (Mus musculus [19]): < 5%; efflux ratio [7]: 25
700 nM |  |  |  |  | O=C(c1c[nH]c(=O)c(-c2cccc(C(F)(F)F)c2)c1)N1CCN(C(=O)c2ccc(Cl)cc2)C(c2ccc(Cl)cc2)C1 (configuration not stated) | 
50 nM | 2.4 µg/mL (≈ 3.98 µM) | 113 µL/min/mg |  |  | N#Cc1cccc(-c2cc(C(=O)N3CCN(C(=O)c4ccc(Br)cn4)[C@@H](c4ccc(Cl)cc4)C3)c[nH]c2=O)c1 | efflux ratio [7]: 35
290 nM | 11 µg/mL (≈ 20 µM) | 16 µL/min/mg | 97.3 ng·h/mL | 9.6% | O=C(c1c[nH]c(=O)c2ccccc12)N1CCN(C(=O)c2ccc(Br)cc2)[C@@H](c2ccc(Cl)cc2)C1 | 
1300 nM |  |  |  |  | O=C(c1c[nH]c(=O)c2ccccc12)N1CCN(C(=O)c2ccc(Cl)cc2)C(c2ccc(Cl)cc2)C1 (configuration not stated) | 
280 nM | 3.8 µg/mL (≈ 6.29 µM) | 207 µL/min/mg | 55.9 ng·h/mL | 11.4% | O=C(c1cnn2cc(Br)ccc12)N1CCN(C(=O)c2ccc(Br)cn2)[C@@H](c2ccc(Cl)cc2)C1 | 
1600 nM | 5.1 µg/mL (≈ 9.54 µM) | 202 µL/min/mg | 1.5 ng·h/mL | 0.4% | O=C(c1cncc2ccccc12)N1CCN(C(=O)c2ccc(Br)cc2)[C@@H](c2ccc(Cl)cc2)C1 | 
290 nM |  |  |  |  | O=C(c1c[nH]c(=O)c(-c2cccc(Cl)c2)c1)N1CCN(C(=O)c2ccc(Cl)cc2)C(c2ccc(Cl)cc2)C1 (configuration not stated) | 
